Consider two compounds from ChEMBL document CHEMBL1828528, “Acyclic nucleoside thiophosphonates as potent inhibitors of HIV and HBV replication” (Eur J Med Chem, 2011).

In one series the test system is Punta Toro virus. The series can be described thus: Antiviral activity against Punta Toro virus infected in african green monkey Vero assessed as inhibition of virus-induced cytopathic effect cells up to 200 uM measured on day 3 post infection by microscopic analysis. It counts as functional, organism-based. The gist of the method: (§1)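 Confluent Vero cell monolayers inoculated with 100 CCID50 of virus. Compound added after 1–2 h adsorption, tested up to 200 μM. Microscopic CPE scoring on day 3 post infection versus untreated controls.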
In general terms: Protection from cytopathic effect is a common read-out in antiviral testing.

For series [1], the system named is Human immunodeficiency virus 1. The series is described as follows: Antiviral activity against HIV1 clade B isolate 2056 infected in human H9 cells assessed as inhibition of viral replication. To be noted: Human immunodeficiency virus 1, clade B isolate 2056, H9. Format: functional, organism-based. The method in brief:
(§2)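 H9 cells infected with HIV-1 clinical isolates of clades A, B, C, D, A/E, F and G, in the presence of graded compound concentrations. EC50 is the concentration reducing viral replication by 50%.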

The subject of series [2] is Respiratory syncytial virus. The series is described as follows: Antiviral activity against Respiratory syncytial virus infected in HeLa cells assessed as inhibition of virus-induced cytopathic effect up to 200 uM measured on day 3 post infection by microscopic analysis. Format: functional, organism-based. The gist of the method:
(§3)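 HeLa monolayers at confluency infected with 100 CCID50 of virus. Compound dilutions up to 200 μM added after 1–2 h adsorption. Cytopathic effect recorded microscopically on day 3 relative to untreated controls.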

The test system of series [3] is Human immunodeficiency virus 1. The series can be described thus: Antiviral activity against HIV1 clade D isolate 1649 infected in human H9 cells assessed as inhibition of viral replication. Format: functional, organism-based. The following applies: Human immunodeficiency virus 1, clade D isolate 1649, H9. The method in brief: as §2
The nature of series [4]: Cytotoxicity against […]-activated human PBMC on day 7 by MTT assay. Format: cell-based. The gist of the method:
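Uninfected PHA-P-activated PBMC and H9 cells exposed to graded compound concentrations. Viability by MTT on day 7. CC50 from quadratic fit of % viability against concentration; triplicates.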
A general note: Tetrazolium dyes change colour on reduction, which living cells bring about.

Series [5] relates to Human immunodeficiency virus 1. The series can be described thus: Antiviral activity against HIV1 clade A/E isolate 2165 infected in human H9 cells assessed as inhibition of viral replication. Format: functional, organism-based. The following applies: Human immunodeficiency virus 1, clade A/E isolate 2165, H9. The method in brief:
as §2

The test system of series [6] is Human immunodeficiency virus 1. The series is described as follows: Antiviral activity against HIV1 clade B isolate 2101 infected in human H9 cells assessed as inhibition of viral replication. Format: functional, organism-based. To be noted: Human immunodeficiency virus 1, clade B isolate 2101, H9. The gist of the method:
as §2

A further series concerns Influenza B virus. The series is described as follows: Antiviral activity against influenza B virus. It counts as functional, organism-based.
Series [7] deals with Human immunodeficiency virus 1. The series can be described thus: Antiviral activity against HIV1 clade A isolate 4113 infected in human H9 cells assessed as inhibition of viral replication. Format: functional, organism-based. The following applies: Human immunodeficiency virus 1, clade A isolate 4113, H9. The method in brief:
as §2

In a further series the test system is HeLa. The series can be described thus: Cytotoxicity against human HeLa cells up to 200 uM. Format: cell-based. The method in brief: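 Uninfected confluent Vero, CrFK, HEL or HeLa cultures incubated with serial compound dilutions (up to 200 μM) for the same period as the antiviral assays. Minimal toxic concentration is the lowest giving microscopically detectable alteration of cell morphology.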

Another series relates to Coxsackievirus B4. The series can be described thus: Antiviral activity against Coxsackie virus B4 infected in HeLa cells assessed as inhibition of virus-induced cytopathic effect up to 200 uM measured on day 3 post infection by microscopic analysis. Format: functional, organism-based. The method in brief:
as §3

A further series concerns Human alphaherpesvirus 2. The series is described as follows: Antiviral activity against Herpes simplex virus type 2 G infected in HEL cells assessed as inhibition of virus-induced cytopathic effect. It counts as functional, organism-based. To be noted: Human alphaherpesvirus 2, strain G. The gist of the method: (§4)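 Confluent HEL cell monolayers inoculated with 100 CCID50 of virus. Compounds added after a 1–2 h adsorption period. Virus-induced cytopathic effect scored microscopically at 3 days post infection as % of untreated controls. EC50 derived from graphical plots.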

For series [8], the system named is Mammalian orthoreovirus 1. The series is described as follows: Antiviral activity against Reovirus 1 infected in african green monkey Vero cells assessed as inhibition of virus-induced cytopathic effect up to 200 uM measured on day 3 post infection by microscopic analysis. It counts as functional, organism-based. The gist of the method:
as §1

In another series the test system is Hepatitis B virus. The series is described as follows: Antiviral activity against Hepatitis B virus infected in human HepAD38 cells assessed as reduction in viral DNA level after 6 days by real time quantitative PCR analysis. Format: functional, organism-based. To be noted: HePAD38, 144 h. The gist of the method:
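Tetracycline-regulated HepAD38 cells (5 × 10^5) induced after 2–3 days by PBS wash and feeding with medium lacking tetracycline and G418, with or without compound. Medium changed at day 3. Intracellular HBV DNA quantified by TaqMan Q-PCR at day 6 post induction against a full-genome plasmid standard curve, expressed as % of untreated. Actives retested.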

The next series has as its system Feline coronavirus. The series is described as follows: Antiviral activity against Feline coronavirus infected in CrFK cells assessed as inhibition of virus-induced cytopathic effect up to 200 uM measured on day 3 post infection by microscopic analysis. Format: functional, organism-based. The method in brief: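 Confluent CrFK cells inoculated with 100 CCID50 of virus. Compounds up to 200 μM added after 1–2 h adsorption. Cytopathic effect recorded microscopically at day 3 relative to untreated controls.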

For series [9], the system named is Human immunodeficiency virus 1. The series is described as follows: Antiviral activity against 6250 TCID50 wild type HIV1 LAI infected in human H9 cells assessed as reduction in viral replication measured on day 7 post infection by reverse transcriptase activity. Format: functional, organism-based. The following applies: Human immunodeficiency virus 1, LAI, H9, 168 h. The gist of the method:
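H9 cells in RPMI-1640/10% FCS given graded compound concentrations, then infected with a high inoculum of 6250 TCID50 HIV-1 LAI. Supernatant reverse transcriptase activity measured on day 7 post infection. EC50 taken as the concentration giving 50% reduction of viral replication.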

Series [10] concerns Human immunodeficiency virus 1. The series is described as follows: Antiviral activity against 100 TCID50 wild-type Human immunodeficiency virus 1 3B infected in CEM cells assessed as inhibition of syncytia formation after 4 days by microscopic analysis. It counts as functional, organism-based. To be noted: CCRF-CEM, 96 h. The method in brief:
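Human CEM cells (~3 × 10^5 cells/cm3) infected with 100 CCID50/mL HIV-1 IIIB and seeded into wells holding compound dilutions. After 4 days at 37 °C, giant-cell (syncytium) formation was scored microscopically. EC50 is the concentration inhibiting syncytia formation by 50%.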

Series [11] concerns Human immunodeficiency virus 1. The series is described as follows: Antiviral activity against HIV1 clade C isolate 2914 infected in human H9 cells assessed as inhibition of viral replication. It counts as functional, organism-based. To be noted: Human immunodeficiency virus 1, clade C isolate 2914, H9. The gist of the method: as §2
A short description of series [12]: Stability of compound in presence of CEM-SS cell extract assessed as compound degradation after 24 hrs by HPLC analysis. It counts as physicochemical. To be noted: human, read-out: Activity. The method in brief: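 Compound diluted to 0.1 mM final in one of two media and incubated at 37 °C: RPMI-1640 with 10% heat-inactivated FCS, or CEM-SS cell extract (soluble proteins 3 mg/mL in 10 mM Tris-HCl pH 7.4, 140 mM KCl). Aliquots were taken over time, frozen at −80 °C, then run on C18 reverse-phase HPLC with on-line filtration, TEAB/acetonitrile gradient and 260 nm detection. Degradation products were identified by co-injection.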

In another series the test system is Human respirovirus 3. The series can be described thus: Antiviral activity against Parainfluenza virus 3 infected in african green monkey Vero cells assessed as inhibition of virus-induced cytopathic effect up to 200 uM measured on day 3 post infection by microscopic analysis. It counts as functional, organism-based. The gist of the method:
as §1

In series [13] the test system is Human immunodeficiency virus 1. The series is described as follows: Antiviral activity against HIV1 clade C isolate 4110 infected in human H9 cells assessed as inhibition of viral replication. Format: functional, organism-based. The following applies: Human immunodeficiency virus 1, clade C isolate 4110, H9. The gist of the method: as §2
A short description of series [14]: Cytotoxicity against human HepAD38 cells. It counts as cell-based.
Series [15] concerns Human immunodeficiency virus 1. The series is described as follows: Antiviral activity against HIV1 clade B isolate 1722 infected in human H9 cells assessed as inhibition of viral replication. It counts as functional, organism-based. The following applies: Human immunodeficiency virus 1, clade B isolate 1722, H9. The method in brief: as §2
The next series has as its system Human alphaherpesvirus 1. The series is described as follows: Antiviral activity against TK-deficient and ACR-resistant Herpes simplex virus type 1 KOS infected in HEL cells assessed as inhibition of virus-induced cytopathic effect. It counts as functional, organism-based. The following applies: Human alphaherpesvirus 1, KOS. The method in brief: as §4

Structures are written as SMILES. Calls of active or inactive are those of the source. No cut-off for these calls is given here.

`C[C@H](Cn1cnc2c(N)ncnc21)OCP(=O)([O-])[S-].[Na+].[Na+]` (stereo partly drawn): the inhibition result (in the series with Punta Toro virus; in series [2]; in the series on Coxsackievirus B4; in series [8]; with Feline coronavirus; in the series on Human respirovirus 3) was “inactive” in each case. In addition, the EC50 – broadly, the concentration needed to bring the measured effect to its halfway point – in series [1] stood at 450 nM; in series [3] it was 710 nM; in [5], 340 nM; in series [6] it was 470 nM; in series [7], 4.49 µM; in the series with Human alphaherpesvirus 2, 48 µM. In addition, the EC50 worked out at 2800 nM in the series on Hepatitis B virus; 9.7 µM in [9]; 14 µM in series [10]; 380 nM in series [11]; 540 nM in series [13]; 510 nM in series [15]. In addition, in the series with Human alphaherpesvirus 1, the EC50 amounted to 80 µM. For the same compound, in series [4], the CC50 (as a rule, the concentration at which the toxic effect on the cells reaches its halfway point) at 7 day is over 100 µM. The outcome in the series on Influenza B virus was inactive. Also, in the series on HeLa, the Activity result is on record as “Non-toxic”. The metabolised at 24 h in series [12] was under 1%. Besides, the CC50 in [14] is over 150 µM.
For `Nc1ncnc2c1ncn2CCOCP(=O)([O-])[S-].[Na+].[Na+]` (stereo not drawn), the inhibition entry (in the series with Punta Toro virus; in series [2]; in the series with Coxsackievirus B4; in series [8]; with Feline coronavirus; in the series on Human respirovirus 3) was “inactive” each time. Also, the EC50 was found to be 3410 nM in [1]; 2770 nM in [3]; 300 nM in series [5]; 490 nM in [6]; 1.64 µM in [7]; 24 µM in the series with Human alphaherpesvirus 2. Further, the EC50 in the series on Hepatitis B virus was 3000 nM; in series [9], 17 µM; in series [10] it was 16 µM; in [11], 490 nM; in [13], 450 nM; in [15] it was 2800 nM. The EC50 with Human alphaherpesvirus 1 worked out at 24 µM. The compound also registered a CC50 at 7 day in series [4] of over 30 µM. For the same compound, the outcome with Influenza B virus was inactive. For the same compound, the Activity entry in the series with HeLa is “Non-toxic”. Also, the metabolised at 24 h in series [12] was under 1%. This compound returned a CC50 in series [14] of over 150 µM.
